Results published in the RNAGym collection of RNA variant scans (doi:10.1126/science.aae0568).
Fewer inactive variants are shown than the library holds.

B1: tRNA (parent)
chain: GUUCCGUUGGCGUAAUGGUAACGCGUCUCCCUCCUAAGGAGAAGACUGCGGGUUCGAGUCCCGUACGGAACG

Variants of: B1
Assay: yeast fitness relative to wild type (ratio to wild type); higher = fitter; tRNA-Arg(CCU), competitive growth, 37 C, YPD
Procedure, shortened: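 For this measurement, the tRNA-Arg(CCU) gene was varied by chemical synthesis at a 3% per-site mutation rate across 69 sites, and each variant was placed at the native genomic locus in Saccharomyces cerevisiae. The pooled strains went through a 24-hour competition in YPD at 37°C in six parallel replicates, with amplicons from start and end populations read by 100-nucleotide paired-end sequencing. Darwinian fitness relative to wild type followed from the change in each genotype's frequency. Genotypes needed ≥ 100 starting reads, and estimates < 0.5 were set to 0.5.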

| Variant | yeast fitness |
| --- | --- |
| U47C G50A G68C | 0.539 |
| U47C G52A | 0.724 |
| U47C G58C | 0.971 |
| U47C G58U A65U | 0.511 |
| U47C U53C | 0.795 |
| U47C U59C | 0.926 |
| U47G C49A A69U | 0.573 |
| U47G G68C | 0.563 |
| U47G U54A G58A | ≤ 0.5 |
| G48A A57C | 0.643 |
| G48A A65U | 1.02 |
| G48A A69U | 0.961 |
| G48A C49A G67U | 0.572 |
| G48A C49G | 1.05 |
| G48A C49G C60G | 0.576 |
| G48A C49U C62U A69U | 0.553 |
| G48A C49U G63C | 0.633 |
| G48A C55U | 0.661 |
| G48A C55U A70G | ≤ 0.5 |
| G48A C60G A65U | ≤ 0.5 |
| G48A C61G C62U | ≤ 0.5 |
| G48A C61U A65C | ≤ 0.5 |
| G48A C62G | 0.951 |
| G48A C62G C66A | ≤ 0.5 |

| Variant | yeast fitness |
| --- | --- |
| G48A G51C C61G | 1.02 |
| G48A G52A | 0.976 |
| G48A G52C G67C | ≤ 0.5 |
| G48A G56U G58A | ≤ 0.5 |
| G48A G68A | 0.998 |
| G48A U53G | 0.599 |
| G48A U54G | 0.686 |
| G48C A57G | 0.705 |
| G48C A57U | 0.622 |
| G48C A70C | 0.784 |
| G48C A70G | 0.901 |
| G48C C49A U53A G56A G58C G68C | ≤ 0.5 |
| G48C C49U | 0.787 |
| G48C C49U C55U | 0.663 |
| G48C C61U | 0.733 |
| G48C C62A | 0.771 |
| G48C G51C | 0.591 |
| G48C G52C A57C G58A C66U | ≤ 0.5 |
| G48C G52C C55U | ≤ 0.5 |
| G48C G63A A65G | 0.71 |
| G48C G63C A70C | ≤ 0.5 |
| G48C G67C | 0.563 |
| G48C G68C | 0.789 |
| G48C G68U | 0.771 |

| Variant | yeast fitness |
| --- | --- |
| G48C U54G C55U | ≤ 0.5 |
| G48C U64G | 0.714 |
| C49A A57U | 0.55 |
| C49A A65C | 0.686 |
| C49A A65U G67A | 0.529 |
| C49A A70C | 0.743 |
| C49A C55U | 0.606 |
| C49A C60A | 0.52 |
| C49A C60G A70C | ≤ 0.5 |
| C49A C60U G68C | ≤ 0.5 |
| C49A C61U C62G | ≤ 0.5 |
| C49A G50C | 0.572 |
| C49A G51A C55A C60A | ≤ 0.5 |
| C49A G51C U59A | ≤ 0.5 |
| C49A G52C | 0.527 |
| C49A G56A A57U | ≤ 0.5 |
| C49A G63C A69G | ≤ 0.5 |
| C49A G67U | 0.746 |
| C49G A57C A70G | 0.552 |
| C49G A65C | 0.733 |
| C49G C55A | 0.619 |
| C49G C60U C62U U64A | ≤ 0.5 |
| C49G C66A | 0.654 |
| C49G G50C C62U | 0.539 |

| Variant | yeast fitness |
| --- | --- |
| C49G G51A | 0.637 |
| C49G G52A A57C | ≤ 0.5 |
| C49G G52A C61G | 0.534 |
| C49G G56A G63A | 0.584 |
| C49G G63C A69U | 0.651 |
| C49G G63C G68C | ≤ 0.5 |
| C49G G68U | 0.808 |
| C49G U54C | 1.01 |
| C49U A57G | 0.865 |
| C49U A57U G58C | ≤ 0.5 |
| C49U A65G C66G | ≤ 0.5 |
| C49U A65G G67A A69U | ≤ 0.5 |
| C49U A69U | 1.01 |
| C49U A70C | 1.02 |
| C49U C55G | 0.885 |
| C49U C55G G63A | ≤ 0.5 |
| C49U C60U A69C | 0.566 |
| C49U C62G C66U | 0.608 |
| C49U G50C | 0.815 |
| C49U G56A G67A | 0.593 |
| C49U G58A A65G | 1 |
| C49U G67C | 0.851 |
| C49U G67U | 0.885 |
| C49U U53C A69C | 0.597 |

| Variant | yeast fitness |
| --- | --- |
| C49U U54G C61U | ≤ 0.5 |
| C49U U59C C61U | 0.618 |
| G50A A57C C60G C61U | ≤ 0.5 |
| G50A A57G | 0.944 |
| G50A A57U | 0.6 |
| G50A C55U A65G | ≤ 0.5 |
| G50A C60A | 0.581 |
| G50A C61A | 0.744 |
| G50A G51A | 0.645 |
| G50A G51C A65C | ≤ 0.5 |
| G50A G51C C60G | ≤ 0.5 |
| G50A G58C | 1.01 |
| G50A G63A | 0.943 |
| G50A G68A | 0.915 |
| G50A U59A | 0.831 |
| G50A U64C | 0.966 |
| G50C A69C | 0.67 |
| G50C A69U | 0.833 |
| G50C C55A | 0.619 |
| G50C C55U A69G | 0.554 |
| G50C C60G | ≤ 0.5 |
| G50C C61A | 0.544 |
| G50C C62G A70U | 0.606 |
| G50C G51C | 0.522 |

| Variant | yeast fitness |
| --- | --- |
| G50C G52A C61G | 0.722 |
| G50C G56A G58A | 0.64 |
| G50C G56C | 0.614 |
| G50C G67A | 0.816 |
| G50C U54A | 0.524 |
| G50U A69C | 0.958 |
| G50U C66U | 0.96 |
| G51A A69C | 0.979 |
| G51A A70G | 0.85 |
| G51A C60A | 0.599 |
| G51A C60G | 0.596 |
| G51A C60U C61U A65G A69C | 0.594 |
| G51A C61A C62G | ≤ 0.5 |
| G51A C66G | 0.704 |
| G51A G56A U59C | 0.565 |
| G51A G56C | 0.597 |
| G51A G58A | 0.967 |
| G51A G58A A65U | 0.713 |
| G51C A65C C66U | ≤ 0.5 |
| G51C C61A | 0.516 |
| G51C G56A | 0.698 |
| G51C U54A | ≤ 0.5 |
| G52A A57C A65C | 0.647 |
| G52A A57C A69U | 0.565 |

| Variant | yeast fitness |
| --- | --- |
| G52A C55G A57U | ≤ 0.5 |
| G52A C60A A69G | ≤ 0.5 |
| G52A G56U | 0.554 |
| G52A G63A | 0.546 |
| G52A G63C | 0.652 |
| G52A G68A | 0.678 |
| G52C A57C | 0.526 |
| G52C A57C G63C U64C | ≤ 0.5 |
| G52C A57U C60U C62U | ≤ 0.5 |
| G52C A57U C62U C66G | ≤ 0.5 |
| G52C A70C | 0.715 |
| G52C A70G | 0.637 |
| G52C G56A | 0.689 |
| G52C G63A A65G | ≤ 0.5 |
| G52C U53C | ≤ 0.5 |
| G52C U59A | 0.598 |
| G52C U59G | 0.538 |
| U53A A57C | 0.623 |
| U53A A69C | 0.622 |
| U53A A69U | 0.891 |
| U53A C55U | 0.545 |
| U53A G56C | ≤ 0.5 |
| U53A G58A G68U | ≤ 0.5 |
